Common to all, as to type: functional
Assay [1] has as its system Bacillus subtilis. As to the kind of experiment: Antibacterial activity against Bacillus subtilis NCIM 2250 after 24 to 72 hrs by cup plate method. The gist of the method:
(§1)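 MIC by cup plate method on Mueller Hinton agar plates containing compound at 0 (control), 1, 2, 3, 5, 10, 15, 20, 30 or 40 µg/mL. Plates were prepared per NCCLS M7-A5 and incubated at 37 °C. They were examined after 24 h and, where necessary, incubated further for 72 h. The MIC was taken as the lowest concentration giving inhibition.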

Assay [2] relates to Aspergillus niger. As to the kind of experiment: Antifungal activity against Aspergillus niger NCIM 545 after 48 hrs by agar cup plate method. The gist of the method:
(§2)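 Agar cup plate diffusion with compounds dissolved in DMSO. Bacteria (B. subtilis, E. coli) were grown on Mueller Hinton agar at 37 ± 0.5 °C. Fungi (C. albicans, A. niger) were grown on Czapek Dox medium at 28 ± 0.5 °C. Incubation was 48 h. The read-out was the diameter of the inhibition zone, averaged over three independent determinations.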

In assay [3] the test system is Candida albicans. Kind of assay: Antifungal activity against Candida albicans MTCC 277 after 24 to 72 hrs by cup plate method. Summed up: as §1
In assay [4] the test system is Candida albicans. Kind of assay: Antifungal activity against Candida albicans MTCC 277 after 48 hrs by agar cup plate method. Summed up: as §2
Assay [5] deals with Escherichia coli. As to the kind of experiment: Antibacterial activity against Escherichia coli ATCC 25922 after 24 to 72 hrs by cup plate method. The gist of the method:
as §1

The subject of assay [6] is Aspergillus niger. As to the kind of experiment: Antifungal activity against Aspergillus niger NCIM 545 after 24 to 72 hrs by cup plate method. Summed up:
as §1

The test system of assay [7] is Bacillus subtilis. Kind of assay: Antibacterial activity against Bacillus subtilis NCIM 2250 after 48 hrs by agar cup plate method. The gist of the method: as §2
Assay [8] has as its system Escherichia coli. Kind of assay: Antibacterial activity against Escherichia coli ATCC 25922 after 48 hrs by agar cup plate method. The gist of the method: as §2

Experimental findings from ChEMBL document CHEMBL1177890, “Synthesis and biological evaluation of new 2-chloro-3-((4-phenyl-1H-1,2,3-triazol-1-yl)methyl)quinoline derivatives via click chemistry approach” (2010) are described below.

In brackets after ≈: the same amount, converted by molar mass.

With `Clc1nc2ccccc2cc1Cn1cc(-c2ccccc2)nn1`, the minimal inhibitory concentration (MIC) (in general, the lowest concentration that inhibits growth of the organism) was found to be 15 µg/mL (≈ 46.8 µM) in assay [1], 15 µg/mL (≈ 46.8 µM) in assay [3], 15 µg/mL (≈ 46.8 µM) in assay [5] and 20 µg/mL (≈ 62.3 µM) in assay [6]. The “diameter of the inhibition zone (DIZ)” value in assay [2] came to 10 mm; in assay [4], 16 mm; in assay [7] it was 13.5 mm; in assay [8], 12 mm.

As to `Cc1ccc2nc(Cl)c(Cn3cc(-c4ccccc4)nn3)cc2c1`, the MIC in assay [1] was determined as 25 µg/mL (≈ 74.7 µM); in assay [3], 15 µg/mL (≈ 44.8 µM); in assay [5] it was 15 µg/mL (≈ 44.8 µM); in assay [6], 10 µg/mL (≈ 29.9 µM). Besides, the “diameter of the inhibition zone (DIZ)” value is reported as 16.1 mm in assay [2], 14.7 mm in assay [4], 11.4 mm in assay [7] and 14 mm in assay [8].

In the case of `CCc1cccc2cc(Cn3cc(-c4ccccc4)nn3)c(Cl)nc12`, the results for the minimum inhibitory concentration (MIC) in assay [1], in assay [3] and in assay [5] were 10 µg/mL (≈ 28.7 µM), 15 µg/mL (≈ 43 µM) and 15 µg/mL (≈ 43 µM), respectively. Moreover, the “diameter of the inhibition zone (DIZ)” value in assay [4] amounted to 14 mm; in assay [7], 16.1 mm; in assay [8], 15.9 mm.

In the case of `Cc1ccc2cc(Cn3cc(-c4ccccc4)nn3)c(Cl)nc2c1`, the MIC in assay [1] came to 10 µg/mL (≈ 29.9 µM); in assay [3], 10 µg/mL (≈ 29.9 µM); in assay [5], 15 µg/mL (≈ 44.8 µM). Further, the “diameter of the inhibition zone (DIZ)” value is reported as 16.4 mm in assay [4], 16.6 mm in assay [7] and 14 mm in assay [8].

Take `Cc1cccc2cc(Cn3cc(-c4ccccc4)nn3)c(Cl)nc12`: the minimal inhibitory concentration (MIC) in assay [1] came out at 20 µg/mL (≈ 59.7 µM); in assay [3] it was 25 µg/mL (≈ 74.7 µM); in assay [5], 20 µg/mL (≈ 59.7 µM); in assay [6], 20 µg/mL (≈ 59.7 µM). Also, the “diameter of the inhibition zone (DIZ)” value in assay [2] was 12.7 mm; in assay [4], 13.4 mm; in assay [7] it was 12 mm; in assay [8], 12 mm.

As for `COc1ccc2nc(Cl)c(Cn3cc(-c4ccccc4)nn3)cc2c1`, the MIC in assay [1] is 10 µg/mL (≈ 28.5 µM); in assay [3], 15 µg/mL (≈ 42.8 µM); in assay [6], 15 µg/mL (≈ 42.8 µM). In addition, the “diameter of the inhibition zone (DIZ)” value was found to be 16.3 mm in assay [2], 15.7 mm in assay [4] and 16.7 mm in assay [7].

Turning to `COc1ccc2cc(Cn3cc(-c4ccccc4)nn3)c(Cl)nc2c1`, the MIC in assay [1] turned out to be 10 µg/mL (≈ 28.5 µM); in assay [3], 15 µg/mL (≈ 42.8 µM); in assay [5] it was 10 µg/mL (≈ 28.5 µM); in assay [6], 20 µg/mL (≈ 57 µM). Besides, the “diameter of the inhibition zone (DIZ)” value turned out to be 14 mm in assay [4], 16 mm in assay [7] and 16.4 mm in assay [8].

As for `CCOc1ccc2nc(Cl)c(Cn3cc(-c4ccccc4)nn3)cc2c1`, the “diameter of the inhibition zone (DIZ)” value is listed as 12.8 mm in assay [2] and 16.5 mm in assay [4]. In assay [3], this molecule showed an MIC of 10 µg/mL (≈ 27.4 µM).

`COC1=CC(=O)C[C@@H](C)[C@]12Oc1c(Cl)c(OC)cc(OC)c1C2=O` [GRISEOFULVIN]: the “diameter of the inhibition zone (DIZ)” value in assay [2] is listed as 16.6 mm; in assay [4], 16.9 mm. Further, the MIC in assay [3] was 5 µg/mL (≈ 14.2 µM).

In the case of `CN[C@@H]1[C@H](O[C@H]2[C@H](O[C@H]3[C@H](O)[C@@H](O)[C@H](N=C(N)N)[C@@H](O)[C@@H]3N=C(N)N)O[C@@H](C)[C@]2(O)C=O)O[C@@H](CO)[C@H](O)[C@H]1O` [STREPTOMYCIN], the minimum inhibitory concentration (MIC) in assay [1], in assay [5] and in assay [6] was 5 µg/mL (≈ 8.6 µM) in each case. Also, the figures for the “diameter of the inhibition zone (DIZ)” value in assay [7] and in assay [8] were 16.5 mm and 16.1 mm, respectively.
